Where two headings read alike, the source gives them in different places.
Columns and labels:
[1] = tested on: MCF-7 (breast cancer) cells; assay: In vitro cytotoxicity, MTT/MTS cell viability assay, MCF-7; format: cell-based, human; conditions: read-out: IC50 ± SD, MCF-7
Summary of the method: (§1)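 Human cancer lines from ATCC, grown in RPMI-1640 or DMEM with 10% FBS at 37 °C, 5% CO2. Seeding at 1 × 10^5 cells per mL: adherent cells 12 h before dosing, suspension cells at dosing. 48 h exposure to graded concentrations, in triplicate; cisplatin and paclitaxel as positive controls. MTS added for 4 h at 37 °C, lysis in 20% SDS–50% DMF, OD 490 nm. IC50 by Reed and Muench's method.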

[2] = tested on: A-549 (lung cancer) cells; assay: In vitro cytotoxicity, MTT/MTS cell viability assay, A-549; format: cell-based, human; conditions: read-out: IC50 ± SD, A-549
Summary of the method: as §1

HL-60 (leukemia) cells = assay: In vitro cytotoxicity, MTT/MTS cell viability assay, HL-60; format: cell-based, human; conditions: read-out: IC50 ± SD, HL-60
Summary of the method: as §1

[3] = tested on: SMMC-7721 (hepatoma cells); assay: In vitro cytotoxicity, MTT/MTS cell viability assay, SMMC-7721; format: cell-based, human; conditions: read-out: IC50 ± SD, SMMC-7721
Summary of the method: as §1

[4] = tested on: SW480 (colon cancer) cells; assay: In vitro cytotoxicity, MTT/MTS cell viability assay, SW480; format: cell-based, human; conditions: read-out: IC50 ± SD, SW480
Summary of the method: as §1

[5] = tested on: human normal pulmonary epithelial cells (BEAS-2B); assay: Growth inhibitory effect on normal cells, BEAS-2B; format: cell-based; conditions: for IC50: read-out: IC50 ± SD, BEAS-2B
[6] = tested on: five human cancer cell lines (HL-60, SMMC-7721, A-549, MCF-7 and SW480); assay: Cytotoxicity against the panel of five tested cancer cell lines; format: cell-based; conditions: for cytotoxicity against the tested cancer cell lines (in words): five tested cancer cell lines; for IC50: Homo sapiens, read-out: IC50 against all the tested cancer cell lines
Summary of the method: as §1

| Molecule | IC50 ([1]; Homo sapiens, MCF7, 48 h) [µM] | IC50 ([2]; Homo sapiens, A549, 48 h) [µM] | IC50 (HL-60 (leukemia) cells; Homo sapiens, HL-60, 48 h) [µM] | IC50 ([3]; Homo sapiens, SMMC-7721, 48 h) [µM] | IC50 ([4]; Homo sapiens, SW480, 48 h) [µM] | IC50 ([5]; Homo sapiens, BEAS-2B) [µM] | cytotoxicity against the tested cancer cell lines (in words) [6] | IC50 [6] [µM] | toxicity to BEAS-2B cells (in words) ([5]; BEAS-2B normal cells) | IC50 ([1]; MCF-7 cells, 48 h exposure) [µM] | IC50 ([2]; A-549 cells, 48 h exposure) [µM] | IC50 (HL-60 (leukemia) cells; HL-60 cells, 48 h exposure) [µM] | IC50 ([4]; SW480 cells, 48 h exposure) [µM] | IC50 ([5]; BEAS-2B normal pulmonary epithelial cells) [µM] | IC50 ([3]; SMMC-7721 cells, 48 h exposure) [µM] |
| --- | --- | --- | --- | --- | --- | --- | --- | --- | --- | --- | --- | --- | --- | --- | --- |
| O=c1c2ccc(O)cc2oc2cc(O)cc(O)c12 [Compound 2u, 1,3,6-Trihydroxy-9H-xanthen-9-one] | > 40 | > 40 | > 40 | > 40 | > 40 |  |  |  |  |  |  |  |  |  |  |
| COc1c(O)cc2oc3cc(O)c(CCC(C)(C)O)c(O)c3c(=O)c2c1CC=C(C)C [Compound 2n, 1,3,6-Trihydroxy-2-(3-hydroxy-3-methylbutyl)-7-methoxy-8-(3-methylbut-2-en-1-yl)-9H-xanthen-9-one] | 24.6 ± 0.47 | 17 ± 0.77 | 14.4 ± 0.05 | 26.3 ± 1.04 | 22.7 ± 2.35 | 29.3 ± 1.02 | slightly decreased activity or comparative activity |  |  |  |  |  |  |  |  |
| COc1c(O)cc2oc3cc(O)c(CC=C(C)C)c(O)c3c(=O)c2c1CC1OC1(C)C (stereo not drawn) [Compound 2l, 1-((3,3-Dimethyloxiran-2-yl)methyl)-3,6,8-trihydroxy-2-methoxy-7-(3-methylbut-2-en-1-yl)-9H-xanthen-9-one] | > 40 | > 40 | > 40 | > 40 | > 40 |  |  | > 40 |  |  |  |  |  |  |  |
| COc1c(O)cc2oc3cc(O)c(CC=C(C)C)c(O)c3c(=O)c2c1CC(O)C(C)(C)O (stereo not drawn) [Compound 2b, 1,3,6-Trihydroxy-2-(3-methyl-2-butenyl)-7-methoxy-8-(2,3-dihydroxy-3-methylbutyl)xanthone] | > 40 | > 40 | > 40 | > 40 | > 40 |  |  | > 40 |  |  |  |  |  |  |  |
| COc1c(O)cc2oc3cc(O)c(CC(O)C(C)(C)O)c(O)c3c(=O)c2c1CCC(C)C (stereo not drawn) [Compound 2d, 1,3,6-Trihydroxy-2-(2,3-dihydroxy-3-methylbutyl)-7-methoxy-8-isopentyl-9H-xanthen-9-one] | > 40 | 36 ± 0.99 | 21.6 ± 2.41 | 26.9 ± 3.75 | > 40 | > 40 | slightly decreased activity or comparative activity |  |  |  |  |  |  |  |  |
| COc1c(O)cc2oc3cc(O)c(CCC(C)C)c(O)c3c(=O)c2c1CC(O)C(C)(C)O (stereo not drawn) [Compound 2e, 1,3,6-Trihydroxy-2-isopentyl-7-methoxy-8-(2,3-dihydroxy-3-methylbutyl)-9H-xanthen-9-one] | > 40 | > 40 | 18.7 ± 0.23 | > 40 | > 40 | > 40 |  |  | non-cytotoxic |  |  |  |  |  |  |
| COc1cc2oc3cc(OC)c(OC)c(CCC(C)C)c3c(=O)c2c(OC)c1CC(OC)C(C)(C)OC (stereo not drawn) [Compound 2j, 2-(2,3-Dimethoxy-3-methylbutyl)-8-isopentyl-1,3,6,7-tetramethoxy-9H-xanthen-9-one] | > 40 | > 40 | > 40 | > 40 | > 40 |  | disappearance of cytotoxicity |  |  |  |  |  |  |  |  |
| COc1c(O)cc2oc3cc(O)c(CC(O)C(C)(C)O)c(O)c3c(=O)c2c1CC(O)C(C)(C)O (stereo not drawn) [Compound 2c, 1,3,6-Trihydroxy-7-methoxy-2,8-bis(2,3-dihydroxy-3-methylbutyl)-9H-xanthen-9-one] | > 40 | > 40 | > 40 | > 40 | > 40 |  | completely disappeared | > 40 |  |  |  |  |  |  |  |
| COc1c(O)cc2oc3cc(O)c(CC(O)C(C)(C)O)c(O)c3c(=O)c2c1CC=C(C)C (stereo not drawn) [Compound 2a, 1,3,6-Trihydroxy-2-(2,3-dihydroxy-3-methylbutyl)-7-methoxy-8-(3-methyl-2-butenyl)xanthone] | 23.7 ± 0.64 | 19.8 ± 1.42 | 18.2 ± 0.48 | 23.4 ± 1.29 | > 40 | 18.3 ± 0.51 | slightly decreased activity or comparative activity |  |  |  |  |  |  |  |  |
| Mangostanin [Compound 2m] |  |  |  |  |  |  | slightly decreased activity or comparative activity |  |  | > 40 | > 40 | > 40 | > 40 |  |  |
| COc1cc2oc3cc(OC)c(OC)c(CC=C(C)C)c3c(=O)c2c(OC)c1CC(OC)C(C)(C)OC (stereo not drawn) [Compound 2i, 2-(2,3-Dimethoxy-3-methylbutyl)-1,3,6,7-tetramethoxy-8-(3-methylbut-2-en-1-yl)-9H-xanthen-9-one] | > 40 | > 40 | > 40 | > 40 | > 40 |  | disappearance of cytotoxicity |  |  |  |  |  |  |  |  |
| COc1cccc2c1C(=O)c1c(O)c3c(c(O)c1C2=O)C[C@@](O)(C(=O)CO)C[C@@H]3O[C@H]1C[C@H](N)[C@H](O)[C@H](C)O1 [ADM, Adriamycin, reference compound] | 0.9 ± 0.02 | 0.3 ± 0.01 | 0.14 | 0.9 ± 0.03 | 0.11 ± 0.01 | > 40 |  |  |  |  |  |  |  |  |  |
| N.N.[Cl][Pt][Cl] [DDP, Cisplatin, reference compound] |  |  |  |  |  |  |  |  |  | 28.4 ± 3.71 | 13.8 ± 0.74 | 3.19 ± 0.18 | 14.8 ± 2.15 | > 40 | 18 ± 0.49 |
